This note sets out measurements from ChEMBL document CHEMBL1145725, “Synthesis and antimicrobial activity of novel globomycin analogues” (2003).

Assay [1] concerns Enterobacter cloacae. As to the kind of experiment: Antibacterial activity against Enterobacter cloacae 846. Format: functional. The method in brief: (§1)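 MIC by agar dilution on Nutrient Agar, following the NCCLS standard dilution method for aerobically growing bacteria.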
For assay [2], the system named is Enterobacter cloacae. In words: Antibacterial activity against Enterobacter cloacae SANK 72690. Format: functional. The essentials: as §1
Assay [3] has as its system Escherichia coli. In words: Antibacterial activity against Escherichia coli SANK 70569 (NIHJ JC-2). Format: functional. The essentials:
as §1

Assay [4] has as its system Escherichia coli. In words: Antibacterial activity against Escherichia coli SANK 72290. The format is functional. The essentials: as §1
The next assay deals with Klebsiella pneumoniae. As to the kind of experiment: Antibacterial activity against Klebsiella pneumoniae SANK 72490. Format: functional. The method in brief:
as §1

The next assay deals with Morganella morganii. As to the kind of experiment: Antibacterial activity against Morganella morganii SANK 72990. The format is functional. The method in brief:
as §1

Assay [5] relates to Pseudomonas aeruginosa. As to the kind of experiment: Antibacterial activity against Pseudomonas aeruginosa SANK 3719. Format: functional. The method in brief:
as §1

For assay [6], the system named is Pseudomonas aeruginosa. As to the kind of experiment: Antibacterial activity against Pseudomonas aeruginosa SANK 73090. Format: functional. The essentials: as §1
The test system of another assay is Salmonella enteritidis. As to the kind of experiment: Antibacterial activity against Salmonella enteritidis SANK 72390. The format is functional, Salmonella enterica subsp. enterica serovar Enteritidis. Particulars: Salmonella enterica. The method in brief:
as §1

Another assay deals with Serratia marcescens. As to the kind of experiment: Antibacterial activity against Serratia marcescens SANK 72790. Format: functional. The essentials:
as §1

The next assay has as its system Proteus vulgaris. As to the kind of experiment: Antibacterial activity against Proteus vulgaris SANK 72890. Format: functional. The essentials:
as §1

Assay [7] concerns Pseudomonas aeruginosa. As to the kind of experiment: Antibacterial activity against Pseudomonas aeruginosa SANK 73190. Format: functional. The essentials: as §1
The test system of the next assay is Enterococcus faecalis. As to the kind of experiment: Antibacterial activity against Enterococcus faecalis SANK 71990. Format: functional. The essentials:
as §1

The test system of assay [8] is Staphylococcus aureus. As to the kind of experiment: Antibacterial activity against Staphylococcus aureus SANK 70668. The format is functional. The method in brief:
as §1

Assay [9] concerns Staphylococcus aureus. As to the kind of experiment: Antibacterial activity against Staphylococcus aureus SANK 71790. Format: functional. The method in brief:
as §1

The test system of assay [10] is Staphylococcus aureus. In words: Antibacterial activity against Staphylococcus aureus SANK 71890 (MRSA). The format is functional. The method in brief: as §1

As usually defined, the MIC is the lowest concentration that inhibits growth of the organism. Read a low MIC as inhibition by little substance.

≈ marks a conversion by molar mass, not a printed value. A value given as a limit tells only on which side of the number the result lay.

Regarding `CCCCCC[C@H]1OC(=O)CNC(=O)[C@@H]([C@H](C)OC)NC(=O)[C@H](CO)NC(=O)[C@H]([C@H](C)CC)NC(=O)[C@H](CC(C)C)N(C)C(=O)[C@@H]1C`, the MIC is 12.5 µg/mL (≈ 18.7 µM) against Enterobacter cloacae [1]; 100 µg/mL (≈ 149 µM) against Enterobacter cloacae [2]; 25 µg/mL (≈ 37.3 µM) against Escherichia coli [3]; 25 µg/mL (≈ 37.3 µM) in the assay with Escherichia coli [4]; 50 µg/mL (≈ 74.6 µM) in the assay on Klebsiella pneumoniae; over 100 µg/mL against Morganella morganii. In addition, the MIC against Pseudomonas aeruginosa [5] is over 100 µg/mL; in the assay on Pseudomonas aeruginosa [6], over 100 µg/mL; in the assay on Salmonella enteritidis, 50 µg/mL (≈ 74.6 µM); in the assay with Serratia marcescens it was over 100 µg/mL; in the assay with Proteus vulgaris, over 100 µg/mL; in the assay on Pseudomonas aeruginosa [7], over 100 µg/mL.
Turning to `CCCCCC[C@H]1OC(=O)CNC(=O)[C@@H]([C@@H](C)O)NC(=O)[C@H](CO)NC(=O)[C@H]([C@@H](C)CC)NC(=O)[C@H](CC(C)C)N(C)C(=O)[C@@H]1C`, the MIC in the assay on Enterobacter cloacae [1], in the assay on Enterobacter cloacae [2], in the assay on Escherichia coli [3], against Escherichia coli [4], in the assay on Klebsiella pneumoniae and in the assay on Morganella morganii was over 100 µg/mL in each case. Also, the MIC against Pseudomonas aeruginosa [5], in the assay with Pseudomonas aeruginosa [6], against Salmonella enteritidis, against Serratia marcescens, in the assay on Proteus vulgaris and against Pseudomonas aeruginosa [7] was over 100 µg/mL each time.
On to `CCCCCC[C@H]1OC(=O)CNC(=O)[C@@H]([C@@H](C)O)NC(=O)[C@H](CO)NC(=O)[C@H]([C@H](C)CC)NC(=O)[C@H](CC(C)C)N(C)C(=O)[C@@H]1C`, for which the MIC in the assay on Enterobacter cloacae [1] was 100 µg/mL (≈ 152 µM); in the assay with Enterobacter cloacae [2] it was over 100 µg/mL; against Escherichia coli [3], over 100 µg/mL; with Escherichia coli [4] it was over 100 µg/mL; with Klebsiella pneumoniae, over 100 µg/mL; in the assay on Morganella morganii it was over 100 µg/mL. The MIC against Pseudomonas aeruginosa [5], with Pseudomonas aeruginosa [6], with Salmonella enteritidis, with Serratia marcescens, in the assay with Proteus vulgaris and in the assay on Pseudomonas aeruginosa [7] was over 100 µg/mL each time.
For `CCCCCCCC[C@H]1OC(=O)CNC(=O)[C@H]([C@H](C)O)NC(=O)[C@H](CO)NC(=O)[C@H]([C@H](C)CC)NC(=O)[C@H](CC(C)C)N(C)C(=O)[C@@H]1C`, the MIC was determined as 100 µg/mL (≈ 146 µM) with Enterococcus faecalis; 1.56 µg/mL (≈ 2.28 µM) in the assay with Enterobacter cloacae [1]; 12.5 µg/mL (≈ 18.3 µM) with Enterobacter cloacae [2]; 3.13 µg/mL (≈ 4.58 µM) in the assay on Escherichia coli [3]; 3.13 µg/mL (≈ 4.58 µM) in the assay on Escherichia coli [4]; 3.13 µg/mL (≈ 4.58 µM) with Klebsiella pneumoniae. Further, the MIC is over 100 µg/mL against Morganella morganii; over 100 µg/mL against Pseudomonas aeruginosa [5]; over 100 µg/mL in the assay with Pseudomonas aeruginosa [6]; 6.25 µg/mL (≈ 9.14 µM) with Salmonella enteritidis; 50 µg/mL (≈ 73.1 µM) against Staphylococcus aureus [8]; 50 µg/mL (≈ 73.1 µM) in the assay on Staphylococcus aureus [9]. In addition, the MIC against Staphylococcus aureus [10] is 50 µg/mL (≈ 73.1 µM); against Serratia marcescens, 12.5 µg/mL (≈ 18.3 µM); with Proteus vulgaris, over 100 µg/mL; with Pseudomonas aeruginosa [7], over 100 µg/mL.
Turning to `CCCCCC[C@H]1OC(=O)CNC(=O)[C@H]([C@H](C)O)NC(=O)[C@H](CO)NC(=O)[C@H]([C@H](C)CC)NC(=O)[C@H](CC(C)C)N(C)C(=O)[C@@H]1C`, the MIC was over 100 µg/mL in the assay on Enterococcus faecalis; 6.25 µg/mL (≈ 9.53 µM) with Enterobacter cloacae [1]; 50 µg/mL (≈ 76.2 µM) in the assay with Enterobacter cloacae [2]; 12.5 µg/mL (≈ 19.1 µM) with Escherichia coli [3]; 12.5 µg/mL (≈ 19.1 µM) against Escherichia coli [4]; 25 µg/mL (≈ 38.1 µM) with Klebsiella pneumoniae. Also, the MIC was over 100 µg/mL in the assay on Morganella morganii; over 100 µg/mL with Pseudomonas aeruginosa [5]; over 100 µg/mL against Pseudomonas aeruginosa [6]; 25 µg/mL (≈ 38.1 µM) in the assay on Salmonella enteritidis; over 100 µg/mL with Staphylococcus aureus [8]; over 100 µg/mL in the assay on Staphylococcus aureus [9]. Further, the MIC against Staphylococcus aureus [10] is over 100 µg/mL; against Serratia marcescens, 100 µg/mL (≈ 152 µM); against Proteus vulgaris it was over 100 µg/mL; in the assay with Pseudomonas aeruginosa [7], over 100 µg/mL.
For `CCCCCC[C@H]1OC(=O)CNC(=O)[C@@H]([C@H](C)O)NC(=O)[C@H](CO)NC(=O)[C@H]([C@@H](C)CC)NC(=O)[C@H](CC(C)C)N(C)C(=O)[C@@H]1C`, the MIC with Enterobacter cloacae [1] was 6.25 µg/mL (≈ 9.53 µM); in the assay on Enterobacter cloacae [2] it was 50 µg/mL (≈ 76.2 µM); against Escherichia coli [3], 12.5 µg/mL (≈ 19.1 µM); with Escherichia coli [4] it was 12.5 µg/mL (≈ 19.1 µM); against Klebsiella pneumoniae, 25 µg/mL (≈ 38.1 µM); against Morganella morganii, over 100 µg/mL. The MIC in the assay with Pseudomonas aeruginosa [5] is over 100 µg/mL; in the assay on Pseudomonas aeruginosa [6], over 100 µg/mL; in the assay with Salmonella enteritidis, 50 µg/mL (≈ 76.2 µM); with Serratia marcescens, over 100 µg/mL; with Proteus vulgaris it was over 100 µg/mL; against Pseudomonas aeruginosa [7], over 100 µg/mL.
Regarding `CCCCCCCCCC[C@H]1OC(=O)CNC(=O)[C@H]([C@H](C)O)NC(=O)[C@H](CO)NC(=O)[C@H]([C@H](C)CC)NC(=O)[C@H](CC(C)C)N(C)C(=O)[C@@H]1C`, the MIC with Enterococcus faecalis was found to be 12.5 µg/mL (≈ 17.6 µM); against Enterobacter cloacae [1], 1.56 µg/mL (≈ 2.19 µM); in the assay with Enterobacter cloacae [2], 3.13 µg/mL (≈ 4.4 µM); in the assay with Escherichia coli [3], 1.56 µg/mL (≈ 2.19 µM); with Escherichia coli [4], 1.56 µg/mL (≈ 2.19 µM); against Klebsiella pneumoniae, 1.56 µg/mL (≈ 2.19 µM). In addition, the MIC against Morganella morganii was over 100 µg/mL; in the assay on Pseudomonas aeruginosa [5], over 100 µg/mL; in the assay on Pseudomonas aeruginosa [6] it was over 100 µg/mL; in the assay with Salmonella enteritidis, 3.13 µg/mL (≈ 4.4 µM); in the assay on Staphylococcus aureus [8], 6.25 µg/mL (≈ 8.78 µM); against Staphylococcus aureus [9], 6.25 µg/mL (≈ 8.78 µM). Also, the minimal inhibitory concentration (MIC) is 12.5 µg/mL (≈ 17.6 µM) with Staphylococcus aureus [10], 3.13 µg/mL (≈ 4.4 µM) in the assay on Serratia marcescens, over 100 µg/mL in the assay with Proteus vulgaris and over 100 µg/mL against Pseudomonas aeruginosa [7].
Regarding `CCCCCC[C@H]1OC(=O)CNC(=O)[C@H](CC)NC(=O)[C@H](CO)NC(=O)[C@H]([C@H](C)CC)NC(=O)[C@H](CC(C)C)N(C)C(=O)[C@@H]1C`, the MIC was 12.5 µg/mL (≈ 19.5 µM) with Enterobacter cloacae [1]; over 100 µg/mL with Enterobacter cloacae [2]; 25 µg/mL (≈ 39.1 µM) with Escherichia coli [3]; 25 µg/mL (≈ 39.1 µM) with Escherichia coli [4]; 50 µg/mL (≈ 78.1 µM) with Klebsiella pneumoniae; over 100 µg/mL against Morganella morganii. Besides, the MIC was over 100 µg/mL against Pseudomonas aeruginosa [5]; over 100 µg/mL with Pseudomonas aeruginosa [6]; 100 µg/mL (≈ 156 µM) with Salmonella enteritidis; over 100 µg/mL with Serratia marcescens; over 100 µg/mL with Proteus vulgaris; over 100 µg/mL in the assay with Pseudomonas aeruginosa [7].
Turning to `CCCCCC[C@H]1OC(=O)CNC(=O)[C@H]([C@H](C)O)NC(=O)[C@H](CO)NC(=O)[C@H]([C@H](C)CC)NC(=O)[C@H](CC(C)C)NC(=O)[C@@H]1C`, the MIC was 100 µg/mL (≈ 156 µM) against Enterobacter cloacae [1]; over 100 µg/mL against Enterobacter cloacae [2]; over 100 µg/mL against Escherichia coli [3]; over 100 µg/mL against Escherichia coli [4]; over 100 µg/mL with Klebsiella pneumoniae; over 100 µg/mL in the assay with Morganella morganii. Besides, the MIC with Pseudomonas aeruginosa [5], against Pseudomonas aeruginosa [6], in the assay with Salmonella enteritidis, with Serratia marcescens, against Proteus vulgaris and against Pseudomonas aeruginosa [7] was over 100 µg/mL in each case.
